In ChEMBL document CHEMBL4152256, “Structure-activity relationship of new antimalarial 1-aryl-3-susbtituted propanol derivatives: Synthesis, preliminary toxicity profiling, parasite life cycle stage studies, target exploration, and targeted delivery” (Eur J Med Chem, 2018):

Key:
Plasmodium falciparum [1] = assay: Antiplasmodial activity against multidrug-resistant Plasmodium falciparum FCR-3 by [3H]-hypoxanthine incorporation assay; format: functional, organism-based, FCR-3/Gambia
In short: (§1)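 Blood-stage P. falciparum 3D7 and FCR-3 were tested by a modified [3H]-hypoxanthine incorporation assay. Chloroquine was the reference in all runs.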

Plasmodium falciparum [2] = assay: Antiplasmodial activity against chloroquine-sensitive Plasmodium falciparum 3D7 by [3H]-hypoxanthine incorporation assay; format: functional, organism-based; in short: as §1
[3] = Cytotoxicity against human HepG2A16 cells by MTT assay; format: cell-based
In short: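 MTT viability assay on HepG2-A16 cells, giving CC50 values.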

[4] = Selectivity index, ratio of CC50 for human HepG2A16 cells by MTT assay to IC50 for multidrug-resistant Plasmodium falciparum FCR-3; format: toxicity; conditions: for selectivity ratio: HepG2A16 cells, read-out: Ratio CC50/IC50
In short: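 HepG2-A16 human hepatoma cells were tested by MTT viability assay to give CC50. Blood-stage activity was measured against the multidrug-resistant P. falciparum FCR-3 strain by [3H]-hypoxanthine incorporation to give IC50. SI = CC50 HepG2 / FCR-3 IC50.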

[5] = Genotoxicity in Salmonella typhimurium TA1535 harboring pSK1002 assessed as survival at 0.125 mg/ml in absence of Sprague-Dawley rat liver S9 fraction after by SOS/umu assay relative to control; format: toxicity, organism-based; conditions: salmonella enterica subsp. enterica serovar typhimurium, read-out: Survival
[6] = Genotoxicity in Salmonella typhimurium TA1535 harboring pSK1002 assessed as umu gene induction at 0.125 mg/ml in absence of Sprague-Dawley rat liver S9 fraction after by SOS/umu assay relative to control; format: toxicity, organism-based; conditions: salmonella enterica subsp. enterica serovar typhimurium, read-out: FC
[7] = Genotoxicity in Salmonella typhimurium TA1535 harboring pSK1002 assessed as survival at 0.125 mg/ml in presence of Sprague-Dawley rat liver S9 fraction after by SOS/umu assay relative to control; format: toxicity, organism-based; conditions: salmonella enterica subsp. enterica serovar typhimurium, read-out: Survival
[8] = Genotoxicity in Salmonella typhimurium TA1535 harboring pSK1002 assessed as umu gene induction at 0.125 mg/ml in presence of Sprague-Dawley rat liver S9 fraction after by SOS/umu assay relative to control; format: toxicity, organism-based; conditions: salmonella enterica subsp. enterica serovar typhimurium, read-out: FC
[9] = Genotoxicity in Salmonella typhimurium TA1535 harboring pSK1002 assessed as umu gene induction at 0.063 mg/ml in absence of Sprague-Dawley rat liver S9 fraction after by SOS/umu assay relative to control; format: toxicity, organism-based; conditions: salmonella enterica subsp. enterica serovar typhimurium, read-out: FC
[10] = Genotoxicity in Salmonella typhimurium TA1535 harboring pSK1002 assessed as survival at 0.063 mg/ml in presence of Sprague-Dawley rat liver S9 fraction after by SOS/umu assay relative to control; format: toxicity, organism-based; conditions: salmonella enterica subsp. enterica serovar typhimurium, read-out: Survival
[11] = Genotoxicity in Salmonella typhimurium TA1535 harboring pSK1002 assessed as umu gene induction at 0.063 mg/ml in presence of Sprague-Dawley rat liver S9 fraction after by SOS/umu assay relative to control; format: toxicity, organism-based; conditions: salmonella enterica subsp. enterica serovar typhimurium, read-out: FC
[12] = Genotoxicity in Salmonella typhimurium TA1535 harboring pSK1002 assessed as survival at 0.031 mg/ml in absence of Sprague-Dawley rat liver S9 fraction after by SOS/umu assay relative to control; format: toxicity, organism-based; conditions: salmonella enterica subsp. enterica serovar typhimurium, read-out: Survival
[13] = Genotoxicity in Salmonella typhimurium TA1535 harboring pSK1002 assessed as umu gene induction at 0.031 mg/ml in absence of Sprague-Dawley rat liver S9 fraction after by SOS/umu assay relative to control; format: toxicity, organism-based; conditions: salmonella enterica subsp. enterica serovar typhimurium, read-out: FC
[14] = Genotoxicity in Salmonella typhimurium TA1535 harboring pSK1002 assessed as survival at 0.031 mg/ml in presence of Sprague-Dawley rat liver S9 fraction after by SOS/umu assay relative to control; format: toxicity, organism-based; conditions: salmonella enterica subsp. enterica serovar typhimurium, read-out: Survival
[15] = Genotoxicity in Salmonella typhimurium TA1535 harboring pSK1002 assessed as umu gene induction at 0.031 mg/ml in presence of Sprague-Dawley rat liver S9 fraction after by SOS/umu assay relative to control; format: toxicity, organism-based; conditions: salmonella enterica subsp. enterica serovar typhimurium, read-out: FC
[16] = Genotoxicity in Salmonella typhimurium TA1535 harboring pSK1002 assessed as survival at 0.016 mg/ml in absence of Sprague-Dawley rat liver S9 fraction after by SOS/umu assay relative to control; format: toxicity, organism-based; conditions: salmonella enterica subsp. enterica serovar typhimurium, read-out: Survival
[17] = Genotoxicity in Salmonella typhimurium TA1535 harboring pSK1002 assessed as umu gene induction at 0.016 mg/ml in absence of Sprague-Dawley rat liver S9 fraction after by SOS/umu assay relative to control; format: toxicity, organism-based; conditions: salmonella enterica subsp. enterica serovar typhimurium, read-out: FC
[18] = Genotoxicity in Salmonella typhimurium TA1535 harboring pSK1002 assessed as survival at 0.016 mg/ml in presence of Sprague-Dawley rat liver S9 fraction after by SOS/umu assay relative to control; format: toxicity, organism-based; conditions: salmonella enterica subsp. enterica serovar typhimurium, read-out: Survival
[19] = Genotoxicity in Salmonella typhimurium TA1535 harboring pSK1002 assessed as umu gene induction at 0.016 mg/ml in presence of Sprague-Dawley rat liver S9 fraction after by SOS/umu assay relative to control; format: toxicity, organism-based; conditions: salmonella enterica subsp. enterica serovar typhimurium, read-out: FC
[20] = Genotoxicity in Salmonella typhimurium TA1535 harboring pSK1002 assessed as survival at 0.008 mg/ml in absence of Sprague-Dawley rat liver S9 fraction after by SOS/umu assay relative to control; format: toxicity, organism-based; conditions: salmonella enterica subsp. enterica serovar typhimurium, read-out: Survival
[21] = Genotoxicity in Salmonella typhimurium TA1535 harboring pSK1002 assessed as survival at 0.008 mg/ml in presence of Sprague-Dawley rat liver S9 fraction after by SOS/umu assay relative to control; format: toxicity, organism-based; conditions: salmonella enterica subsp. enterica serovar typhimurium, read-out: Survival
[22] = Genotoxicity in Salmonella typhimurium TA1535 harboring pSK1002 assessed as umu gene induction at 0.008 mg/ml in presence of Sprague-Dawley rat liver S9 fraction after by SOS/umu assay relative to control; format: toxicity, organism-based; conditions: salmonella enterica subsp. enterica serovar typhimurium, read-out: FC
[23] = Genotoxicity in Salmonella typhimurium TA1535 harboring pSK1002 assessed as survival at 0.004 mg/ml in absence of Sprague-Dawley rat liver S9 fraction after by SOS/umu assay relative to control; format: toxicity, organism-based; conditions: salmonella enterica subsp. enterica serovar typhimurium, read-out: Survival
[24] = Genotoxicity in Salmonella typhimurium TA1535 harboring pSK1002 assessed as survival at 0.004 mg/ml in presence of Sprague-Dawley rat liver S9 fraction after by SOS/umu assay relative to control; format: toxicity, organism-based; conditions: salmonella enterica subsp. enterica serovar typhimurium, read-out: Survival
[25] = Genotoxicity in Salmonella typhimurium TA1535 harboring pSK1002 assessed as umu gene induction at 0.004 mg/ml in presence of Sprague-Dawley rat liver S9 fraction after by SOS/umu assay relative to control; format: toxicity, organism-based; conditions: salmonella enterica subsp. enterica serovar typhimurium, read-out: FC
[26] = Genotoxicity in Salmonella typhimurium TA1535 harboring pSK1002 assessed as umu gene induction at 0.002 mg/ml in absence of Sprague-Dawley rat liver S9 fraction after by SOS/umu assay relative to control; format: toxicity, organism-based; conditions: salmonella enterica subsp. enterica serovar typhimurium, read-out: FC
[27] = Genotoxicity in Salmonella typhimurium TA1535 harboring pSK1002 assessed as umu gene induction at 0.002 mg/ml in presence of Sprague-Dawley rat liver S9 fraction after by SOS/umu assay relative to control; format: toxicity, organism-based; conditions: salmonella enterica subsp. enterica serovar typhimurium, read-out: FC
[28] = Genotoxicity in Salmonella typhimurium TA1535 harboring pSK1002 assessed as survival at 0.001 mg/ml in absence of Sprague-Dawley rat liver S9 fraction after by SOS/umu assay relative to control; format: toxicity, organism-based; conditions: salmonella enterica subsp. enterica serovar typhimurium, read-out: Survival
[29] = Genotoxicity in Salmonella typhimurium TA1535 harboring pSK1002 assessed as umu gene induction at 0.001 mg/ml in absence of Sprague-Dawley rat liver S9 fraction after by SOS/umu assay relative to control; format: toxicity, organism-based; conditions: salmonella enterica subsp. enterica serovar typhimurium, read-out: FC
[30] = Plasmodium falciparum, FCR-3/Gambia, 3 h

Row | Structure (SMILES) | viability at 0.125 mg/ml [5] | fold induction at 0.125 mg/ml [6] | viability at 0.125 mg/ml [7] | fold induction at 0.125 mg/ml [8] | fold induction at 0.063 mg/ml [9] | viability at 0.063 mg/ml [10] | fold induction at 0.063 mg/ml [11] | viability at 0.031 mg/ml [12] | fold induction at 0.031 mg/ml [13] | viability at 0.031 mg/ml [14] | fold induction at 0.031 mg/ml [15] | viability at 0.016 mg/ml [16] | fold induction at 0.016 mg/ml [17] | viability at 0.016 mg/ml [18] | fold induction at 0.016 mg/ml [19] | viability at 0.008 mg/ml [20] | viability at 0.008 mg/ml [21] | fold induction at 0.008 mg/ml [22] | viability at 0.004 mg/ml [23] | viability at 0.004 mg/ml [24] | other results
1 | OC(CCN1CCN(c2ccccc2C(F)(F)F)CC1)c1ccc(F)cc1 (configuration not stated) | 25.4% | 1.2 | 21.3% | 1.9 | 1.3 | 89% | 0.8 | 95.5% | 0.8 | 86.7% | 1 | 99.8% | 0.8 | 87.9% | 0.9 | 98.3% | 96.1% | 1 | 107% | 92.9% | IC50 (Plasmodium falciparum [1]; [30]): 1.69 µM; IC50 (Plasmodium falciparum [2]; Plasmodium falciparum, 3D7): 1.01 µM; CC50 ([3]; HepG2A16 cells): 1.35 µM; selectivity ratio [4]: 1; fold induction at 0.004 mg/ml [25]: 1.1; fold induction at 0.002 mg/ml [26]: 0.8; fold induction at 0.002 mg/ml [27]: 1; viability at 0.001 mg/ml [28]: 111%; fold induction at 0.001 mg/ml [29]: 0.9
2 | OC(CCN1CCN(C(c2ccccc2)c2ccccc2)CC1)c1ccc(F)c(F)c1 (configuration not stated) | 24.1% | 1.4 | 117% | 0.7 | 4 | 112% | 0.8 | 20.7% | 1.9 | 103% | 0.8 | 36.7% | 2 | 94.9% | 0.8 | 105% | 101% | 0.8 | 102% | 87.6% | IC50 (Plasmodium falciparum [1]; [30]): 0.37 µM; IC50 (Plasmodium falciparum [2]; Plasmodium falciparum, 3D7): 0.38 µM; CC50 ([3]; HepG2A16 cells): 54.3 µM; selectivity ratio [4]: 147; fold induction at 0.004 mg/ml [25]: 0.9; fold induction at 0.002 mg/ml [26]: 0.9; fold induction at 0.002 mg/ml [27]: 0.8; viability at 0.001 mg/ml [28]: 110%; fold induction at 0.001 mg/ml [29]: 0.6
3 | N#Cc1ccc(N2CCC(NCCC(O)c3ccc(F)c4ccccc34)CC2)c(C(F)(F)F)c1 (stereo in doubt; 72) | 62.4% | 0.2 | 91% | 0.2 | 0.3 | 85.2% | 0.2 | 30.2% | 0.7 | 35% | 0.6 | 28.3% | 0.8 | 36.3% | 0.6 | 32.9% | 52.9% | 1.3 | 33.3% | 136% | IC50 (Plasmodium falciparum [1]): 0.08 µM; IC50 (Plasmodium falciparum [2]): 0.13 µM; CC50 [3]: 6.22 µM; Ratio CC50/IC50 [4]: 78; fold induction at 0.004 mg/ml [25]: 0.7; fold induction at 0.002 mg/ml [26]: 1.3; fold induction at 0.002 mg/ml [27]: 1; viability at 0.001 mg/ml [28]: 132%; fold induction at 0.001 mg/ml [29]: 1
